# Hits are enriched below; roughly 3.3% of the tested compounds scored in any of these assays.
# DENV2 CPE = inhibitors of DENV2 cytopathic effect, primary screen, cell-based, plate reader, single concentration. CPE inhibition, % at 9.99 µM. 1.7% of 350,000 active. AID 651640, 2012. DENV2-infected cells, cytopathic effect rescue; in the data active means CPE inhibition above about 20%, passing the limit was not always enough; inconclusive means no clear call, values can overlap the other calls; tested in BHK-21 cells;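 further: 0% = median of neutral control wells and 100% = median of positive control wells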
# C2C12 statin = suppressors of statin myotoxicity in C2C12 myotubes, primary screen, cell-based, single point, plate reader. 0.78% of 330,000 active. rescue of ATP level, % at 7.49 µM. AID 602340, 2012. C2C12 myotubes + simvastatin, ATP luminescence, 48 h; scaled: DMSO 0, geranylgeraniol control 100;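 active means mean ATP rescue above about 67%, or every replicate alone reaching that limit, limit read from the data, passing the limit was not always enough; inconclusive means no clear call, values can overlap the other calls; inactive means mean under the limit and some replicate under it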;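 further: myotubes were challenged with 10 µM simvastatin during compound exposure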
# PglD inh = C. jejuni PglD acetyltransferase inhibitors, primary screen, biochemical, DTNB colorimetric, single point; inhibition, % at 12.5 µM; purified PglD enzyme, DTNB colorimetric CoA detection; 0.098% of 360,000 active; UDP-N-acetylbacillosamine N-acetyltransferase PglD (Campylobacter jejuni); AID 602405, 2012; in the data active means inhibition above about 16%, passing the limit was not always enough; inconclusive means no clear call, values can overlap the other calls
# E-sel inducer = E-selectin induction in HUVECs, primary screen, imaging, HUVEC, immunofluorescence imaging, single point; activation, % at 7.58 µM; AID 686992, 2013; 0.37% of 260,000 active; normalized: neutral wells 0, TNF-alpha wells 100;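 active means mean E-selectin-positive cell signal at least 10% of the positive control, reached in at least 60% of replicates, without over 20% cell loss; inconclusive means no rule given, readout overlaps actives, possibly toxicity-flagged; inactive means the rest, including those meeting only one limit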
# Target sequence (P16581 whole entry, looked up): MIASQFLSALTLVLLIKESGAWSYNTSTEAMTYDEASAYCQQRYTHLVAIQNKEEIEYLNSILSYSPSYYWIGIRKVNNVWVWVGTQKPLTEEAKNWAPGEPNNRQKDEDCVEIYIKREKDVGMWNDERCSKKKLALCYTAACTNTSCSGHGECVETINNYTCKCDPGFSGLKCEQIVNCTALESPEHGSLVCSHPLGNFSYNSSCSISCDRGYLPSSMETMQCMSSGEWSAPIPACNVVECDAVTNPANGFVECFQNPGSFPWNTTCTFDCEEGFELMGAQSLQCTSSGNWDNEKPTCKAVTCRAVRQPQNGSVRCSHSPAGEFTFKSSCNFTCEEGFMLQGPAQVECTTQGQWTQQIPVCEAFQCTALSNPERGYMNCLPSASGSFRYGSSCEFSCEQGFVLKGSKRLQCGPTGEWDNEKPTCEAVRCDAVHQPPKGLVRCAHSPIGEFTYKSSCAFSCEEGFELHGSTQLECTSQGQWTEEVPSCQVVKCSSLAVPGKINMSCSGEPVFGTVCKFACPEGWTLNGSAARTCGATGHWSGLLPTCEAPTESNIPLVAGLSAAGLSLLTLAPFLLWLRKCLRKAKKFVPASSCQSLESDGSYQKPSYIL
#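 Read-out: % PE-positive cells | Test system: HUVEC | Doses: One compound dose added by pin transfer | Buffer or medium: EGM-2 over gelatin coat | Signal: Immunofluorescence imaging | Benchmarks: TNF-alpha, DMSO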
# XiGFP reactiv = activators of inactive X chromosome reactivation, primary screen, imaging, XiGFP fibroblasts, GFP high-content imaging, set 2 | activation, % at 7.58 µM | 0.055% of 360,000 active | AID 743238, 2013 | XiGFP mouse fibroblasts, % GFP-positive cells imaging, 3 d; cells co-treated with 5-aza-dC sensitizer; scaled so ellipticine positive control = 100%;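 active means mean normalized replicate activation at least 10% and every replicate at or above 10%; inconclusive means only one of the two criteria met; inactive means mean below 10% and not all replicates reach 10%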;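 further: 0% = median of on-plate neutral control wells and 100% = ellipticine 6 µM median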
#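 Material: XiGFP fibroblasts, SV40-immortalized. Buffer or medium: DMEM plus 5-aza-dC sensitizer. Compound: single concentration per compound, delivered by pin transfer. Times: 3 days compound exposure. Controls: ellipticine 6 µM.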
# FGF22 binding = binders of human FGF22 protein, primary screen, FGF22 synaptogenesis inhibitor project, biophysical, thermal shift, single point. activity (Tm shift, normalised), % at 9.99 µM. 1.5% of 340,000 active. AID 651658, 2012. recombinant FGF22 thermal shift, SYPRO orange fluorescence; percent of sucrose octasulfate shift, DMSO zero;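 active means mean Tm shift, scaled 0 neutral to 100 positive control, at about 1.3% or above, every replicate too, limit read from the data; inconclusive means no clear call, values can overlap the other calls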
# The depositor's hits bear a star; ? = inconclusive; . = no result shown.
SMILES,DENV2 CPE,C2C12 statin,PglD inh,E-sel inducer,XiGFP reactiv,FGF22 binding
O=[N+]([O-])c1ccc(N2CCCCCC2)c2nonc12,1.4,0.2,-3.7,0.2,0.2,0.0
OC[C@@H]1Nc2ccc(C#Cc3cccnc3)cc2[C@@H]2NCC[C@H]12,.,.,.,.,0.0,.
CCN(CC)C(=O)c1ccc2c(c1)C1C=CCC1C(C(=O)O)N2 (centres undefined),-1.0,124.8*,-1.2,.,0.0,0.0
N=c1n(CCO)c2ccccc2n1Cc1ccccc1,.,85.8*,-4.7,.,.,.
Cc1cc(C(=O)CN2CCCC2)c(C)n1-c1ccc(F)cc1,-2.5,.,0.3,1.1,0.1,0.2
CC1(C)CN(S(=O)(=O)OCC(Cl)(Cl)Cl)C(=O)N1,13.4,-19.9,-4.8,0.1,0.1,0.0
COc1ccc(C(=O)C23CN4CN(CN(C4)C2)C3)cc1,-4.1,-5.9,6.0,0.0,0.0,42.5
COc1ccc(-n2c(C)cc(C(=O)C[N+]34CCN(CC3)CC4)c2C)cc1,4.0,-2.7,-3.0,0.0,0.0,43.2*
Cc1c(C(=O)O)cc(-c2ccccc2)n1Cc1ccccc1,2.4,1.3,-3.4,0.0,0.0,-0.3
COC(=O)C1=C(c2ccc(F)cc2OCc2ccccc2)C[C@@H]2CC[C@H]1N2C(=O)NCc1cccc(F)c1,?,-6.7,-2.6,-0.3,0.0,0.0
CS(=O)(=O)N1C[C@@H]2N[C@H](C1)C2c1ccccc1 (some centres undefined),.,.,.,.,0.2,.
CN(CC1COc2ccccc2O1)c1nc(-c2cccnc2)nc2ccccc12 (centres undefined),.,107.7*,11.5,.,.,.
N#Cc1cccc(-c2ccc([C@H]3[C@@H](CO)N4CCCCN(C(=O)Cc5ccccc5)C[C@@H]34)cc2)c1,6.9,.,-0.9,-0.2,0.2,-0.4
OC(CNCCc1c[nH]c2ccccc12)C(F)(F)F (centres undefined),-4.2,5.5,0.4,.,0.0,.
O=c1[nH]c(=O)n(Cc2ccc(F)cc2)c(O)c1C=NCCCO,.,3.0,-1.1,-2.5,.,.
CCCN1[C@@H]2Cn3c(ccc(-c4ccc(F)cc4)c3=O)[C@H]1[C@@H](C(=O)OC)[C@@H]2CO,-3.3,5.5,-1.0,-0.2,0.2,0.3
CP(=O)(O)CN1CCCCC1,-2.3,.,.,.,0.0,43.9*
COC(=O)C1=C(c2ccc(F)cc2OCc2ccccc2)C[C@@H]2CC[C@H]1N2C(=O)NCc1ccccc1,67.9*,3.7,1.8,-0.1,0.0,0.1
c1ccc(C2CC2)c(OCC2=NCCN2)c1,74.6*,2.5,-1.4,0.9,-0.3,-0.1
CNC(=O)Oc1cc2c(cc1C(C)(C)C)CCC2,-4.3,1.7,4.8,0.0,5.0,43.6*
CN1[C@@H]2CN(S(C)(=O)=O)C[C@H]1C2c1ccc(Br)cc1 (some centres undefined),.,.,.,.,0.3,.
O=C1Nc2ccccc2/C1=C/c1cnc[nH]1,6.1,198.6*,.,.,.,0.0
CS(=O)(=O)N1C[C@@H]2C(c3ccccc3)[C@H](C1)N2CC1CC1 (some centres undefined),.,.,.,.,0.1,.
CC(=O)N1C[C@@H]2C(c3ccccc3)[C@H](C1)N2CC1CC1 (some centres undefined),.,.,.,.,0.2,.
OC(CCNCCc1c[nH]c2ccccc12)C(F)(F)Cl (centres undefined),18.6,.,.,.,0.1,43.6*
SMILES,DENV2 CPE,C2C12 statin,PglD inh,E-sel inducer,XiGFP reactiv,FGF22 binding
COC(=O)[C@@H]1[C@@H](CO)[C@@H]2Cn3c(ccc(-c4ccccc4)c3=O)[C@H]1N2C(=O)c1ccccc1F,.,-7.9,.,0.0,0.3,.
CN(C)CC1CCCCC1OC(=O)Cc1ccc(Cl)c([N+](=O)[O-])c1 (centres undefined),-1.3,-9.2,1.4,49.7*,0.3,-0.2
COC(=O)[C@H]1[C@H](CO)[C@H]2Cn3c(ccc(-c4ccccc4OC)c3=O)[C@@H]1N2Cc1ccccc1,.,-3.7,-0.8,0.0,0.2,.
C=C(C)CC1(CC)C(=O)NC(=S)NC1=O,-4.0,2.3,-3.0,0.4,0.4,44.2*
O=C(Cc1ccccn1)N1CCCCN2[C@@H](CO)[C@@H](c3ccc(-c4ccccc4)cc3)[C@@H]2C1,8.3,.,1.7,-0.2,0.0,-0.3
CN1[C@@H]2CN(CC(F)(F)F)C[C@H]1C2c1ccc(Br)cc1 (some centres undefined),.,.,.,.,0.2,.
COc1ccc(S(=O)(=O)Cc2ccc(C(=O)N3CCC4(CC3)OCCO4)o2)cc1,.,112.5*,3.2,.,.,.
CCCNC(=O)N1[C@@H]2c3ccc(-c4cccc(C(=O)N(C)C)c4)c(=O)n3C[C@H]1[C@H](CO)[C@H]2C(=O)O,-18.4,.,.,0.2,0.4,0.3
C=CCC1(CC)C(=O)NC(=S)NC1=O,?,.,.,-0.3,0.3,0.1
COC(=O)[C@@H]1[C@@H](CO)[C@@H]2Cn3c(ccc(C4=CCCCC4)c3=O)[C@H]1N2CC1CCCCC1,-10.8,.,.,-0.5,0.1,.
COc1ccc(C2C3C=CC(C3)C2C(=O)O)cc1 (centres undefined),4.4,.,.,0.1,0.2,43.5*
CN(c1ccc(O)cc1)c1ccc([N+](=O)[O-])c2nonc12,-10.8,116.9*,8.7,0.0,-0.1,0.1
CC(CN1CCOCC1)C(C#N)(c1ccccc1)c1ccccc1 (centres undefined),11.6,-0.3,.,-0.3,0.2,43.0*
COc1ccc2c(c1)/C(=C/c1cnc[nH]1)C(=O)N2,-1.1,34.4,-1.8,?,0.0,0.0
CN1/C(=C\C=C2C(=O)NC(=S)NC2=O)C(C)(C)c2ccccc21,.,.,.,.,0.2,0.4
CC1(C)OC(c2ccccc2)=C/C(=C/C=C2C(=O)NC(=S)NC2=O)O1,1.4,.,.,533.1*,0.0,0.2
O=c1[nH]c(=O)n(Cc2ccc(F)cc2)c(O)c1/C=N/Nc1ccccc1,34.3*,.,.,7.7,0.0,-0.1
O=C(C1CC1)N1C[C@@H]2N[C@H](C1)[C@@H]2c1ccc(-c2ccncc2)cc1,?,.,.,0.2,0.4,.
CC(=O)N1C[C@@H]2N[C@H](C1)C2c1ccc(Br)cc1 (some centres undefined),.,.,.,.,0.2,.
COc1ccc(OC(=O)N(C)C[C@H]2OCc3ccccc3-c3c(n(C)c4ccccc34)C(=O)N([C@H](C)CO)C[C@@H]2C)cc1,0.6,.,.,-0.1,0.1,-0.6
Cc1ccc(OP(=O)(NC(C)c2ccccc2)Oc2ccc(C)cc2)cc1 (centres undefined),-4.1,.,.,.,0.0,43.0*

# From PubChem BioAssay
